Results as given in ChEMBL document CHEMBL1132344, “Novel calcium antagonists with both calcium overload inhibition and antioxidant activity. 2. Structure-activity relationships of thiazolidinone derivatives” (J Med Chem, 1999).

Legend:
Rattus norvegicus [1] = species: Rattus norvegicus; assay: Compound was tested in vitro for [Ca2+] antagonistic activity in K+-depolarized isolated rat aorta; format: functional
How it was run: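 Thoracic aorta rings (2–3 mm) from male Sprague–Dawley rats (350–550 g), isometric tension in Krebs–Henseleit pH 7.4, 37 °C, 95% O2/5% CO2, 2 g resting tension. After a priming 30 mM K+ contraction and washout, second 30 mM K+ contraction; compound added cumulatively in half-log steps. IC50 = concentration relaxing contraction to 50%; mean ± SE, 2–8 experiments.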

Rattus norvegicus [2] = species: Rattus norvegicus; assay: Compound was tested for [Ca2+] overload inhibitory activity in the veratridine-induced [Ca2+] overload model of rat cardiac myocytes.; format: functional, organism-based
How it was run: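 Ventricular myocytes isolated from male Sprague–Dawley rats (300–500 g) by enzyme perfusion; rod-shaped cells exposed to compound 30 min, then 50 μg/mL veratridine added. Survival judged by cell shape 5 min later. Value is molar concentration inhibiting cell death by >80%; 2–8 experiments, >50 rod-shaped myocytes each.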

Oryctolagus cuniculus [3] = species: Oryctolagus cuniculus; assay: in vitro inhibitory activity on soybean lipoxygenase-induced lipid peroxidations of rabbit low-density lipoprotein (LDL) at 0.5 uM dosage; format: functional
How it was run: (§1)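 Rabbit LDL (Havel method) with compound, oxidised by soybean lipoxygenase type-1S (40 μg/mL final) for 24 h at 37 °C in CO2 incubator. LDL fraction separated by gel-permeation chromatography; fluorescence read at ex 360/em 430 nm. Expressed as percent of control.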

Oryctolagus cuniculus [4] = species: Oryctolagus cuniculus; assay: in vitro inhibitory activity on soybean lipoxygenase-induced lipid peroxidations of rabbit low-density lipoprotein (LDL) at 5 uM dosage.; format: functional, organism-based; how it was run: as §1
Canis familiaris = assay: Effect on coronary blood flow (CBF) by intravenous administration of compound in anesthetized dogs.; format: functional, Canis lupus familiaris; parameters: concentration or dose not given beside the values
How it was run: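 Male beagles (9–14 kg) under pentobarbital (35 mg/kg iv, then 3–5 mg/kg/h infusion), artificially ventilated, left thoracotomy. Compound given iv via cephalic vein at […]. Coronary blood flow change expressed as maximal percent change from pre-dose value; mean ± SE from 5–6 dogs or a single experiment.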

Oryctolagus cuniculus [5] = species: Oryctolagus cuniculus; assay: In vitro inhibitory activity on soybean lipoxygenase-induced lipid peroxidations of rabbit low-density lipoprotein (LDL) at 0.5 uM dosage; format: functional; how it was run: as §1
Oryctolagus cuniculus [6] = species: Oryctolagus cuniculus; assay: In vitro inhibitory activity on soybean lipoxygenase-induced lipid peroxidations of rabbit low-density lipoprotein (LDL) at 5 uM dosage.; format: functional, organism-based; how it was run: as §1

Compound	IC50 (Rattus norvegicus [1]; Rattus norvegicus, Aorta) [nM]	IC50 (Rattus norvegicus [2]; Rattus norvegicus) [nM]	also measured
Cc1cc(C2SCC(=O)N2CCCN(C)CCOc2ccc3c(c2)OCO3)c(C)c(C)c1O (stereo not drawn)	630	–	–
Cc1cc(C2SCC(=O)N2CCCN(C)CCOc2ccc3c(c2)OCO3)cc(C)c1O (stereo not drawn)	2300	–	–
CN(CCCN1C(=O)CSC1c1ccc(O)cc1)CCOc1ccc2c(c1)OCO2 (stereo not drawn)	2600	–	–
CN(CCCN1C(=O)CSC1c1cc(C(C)(C)C)c(O)c(C(C)(C)C)c1)CCOc1ccc2c(c1)OCO2 (single isomer, unassigned; (+)) [listing 1 of 2 here]	–	–	LDL oxidation (Oryctolagus cuniculus [3]): 13.5%; LDL oxidation (Oryctolagus cuniculus [4]): 5.9%
CN(CCCN1C(=O)CSC1c1cc(Cl)c(O)c(Cl)c1)CCOc1ccc2c(c1)OCO2 (stereo not drawn)	> 10000	–	–
CN(CCCN1C(=O)C[S+]([O-])C1c1cc(C(C)(C)C)c(O)c(C(C)(C)C)c1)CCOc1ccc2c(c1)OCO2 (stereo not drawn)	790	–	–
Cc1cc(C(C)(C)C)c(O)c(C(C)(C)C)c1 [BUTYLATED HYDROXYTOLUENE]	19700	900	–
CN(CCCN1C(=O)CSC1c1cc(C(C)(C)C)c(O)c(C(C)(C)C)c1)CCOc1ccc2c(c1)OCO2 (stereo in doubt; 1) [listing 1 of 2 here]	–	–	LDL oxidation (Oryctolagus cuniculus [5]): 12.9%; LDL oxidation (Oryctolagus cuniculus [6]): 3%
COc1cc(C2SCC(=O)N2CCCN(C)CCOc2ccc3c(c2)OCO3)cc(OC)c1O (stereo not drawn)	4100	–	–
CN(CCCN1C(=O)CSC1c1cc(C(C)(C)C)c(O)c(C(C)(C)C)c1)CCOc1ccc2c(c1)OCO2 (single isomer, unassigned; (-)) [listing 1 of 2 here]	–	–	LDL oxidation (Oryctolagus cuniculus [3]): 16.4%; LDL oxidation (Oryctolagus cuniculus [4]): 3.9%
Cc1c(C)c2c(c(C)c1O)CC[C@@](C)(CCC[C@H](C)CCC[C@H](C)CCCC(C)C)O2 [ALPHA-TOCOPHEROL]	60200	13200	–
CN(CCCN1C(=O)CSC1c1ccc(O)c(C(C)(C)C)c1)CCOc1ccc2c(c1)OCO2 (stereo not drawn)	560	–	–
CN(CCCN1C(=O)CSC1c1cc(C(C)(C)C)c(O)c(C(C)(C)C)c1)CCOc1ccc2c(c1)OCO2 (single isomer, unassigned; (+)) [listing 2 of 2 here]	–	–	CBF increasing activity (Canis familiaris): 16%; IC50 (Rattus norvegicus [1]): 340 nM; IC50 (Rattus norvegicus [2]): 320 nM
CN(CCCN1C(=O)CSC1c1cc(C(C)(C)C)c(O)c(C(C)(C)C)c1)CCOc1ccc2c(c1)OCO2 (stereo in doubt; 1) [listing 2 of 2 here]	–	–	CBF increasing activity (Canis familiaris): 96%; IC50 (Rattus norvegicus [1]): 62 nM
CN(CCCN1C(=O)CSC1c1cc(C(C)(C)C)c(O)c(C(C)(C)C)c1)CCOc1ccc2c(c1)OCO2 (single isomer, unassigned; (-)) [listing 2 of 2 here]	–	–	CBF increasing activity (Canis familiaris): 117%; IC50 (Rattus norvegicus [1]): 33 nM; IC50 (Rattus norvegicus [2]): 320 nM

Continued, in another order:

IC50 (Rattus norvegicus [1]; Rattus norvegicus, Aorta) [nM]	IC50 (Rattus norvegicus [2]; Rattus norvegicus) [nM]	Compound	also measured
360	–	CN(CCOc1ccc2c(c1)OCO2)CCN1C(=O)CSC1c1cc(C(C)(C)C)c(O)c(C(C)(C)C)c1 (stereo not drawn)	–
210	1000	CN(CCCCN1C(=O)CSC1c1cc(C(C)(C)C)c(O)c(C(C)(C)C)c1)CCOc1ccc2c(c1)OCO2 (stereo not drawn)	–
450	1000	CC(C)N(CCCN1C(=O)CSC1c1cc(C(C)(C)C)c(O)c(C(C)(C)C)c1)CCOc1ccc2c(c1)OCO2 (stereo not drawn)	–
140	320	CC(C)c1cc(C2SCC(=O)N2CCCN(C)CCOc2ccc3c(c2)OCO3)cc(C(C)C)c1O (stereo not drawn)	–
320	–	CCc1cc(C2SCC(=O)N2CCCN(C)CCOc2ccc3c(c2)OCO3)cc(CC)c1O (stereo not drawn)	–
160	1000	CC(C)(C)c1cc(C2SCC(=O)N2CCCNCCOc2ccc3c(c2)OCO3)cc(C(C)(C)C)c1O (stereo not drawn)	–
320	–	CC(C)(C)c1cc(C2SCC(=O)N2CCCN(CCO)CCOc2ccc3c(c2)OCO3)cc(C(C)(C)C)c1O (stereo not drawn)	–
78	320	CN(CCCOc1ccc2c(c1)OCO2)CCCN1C(=O)CSC1c1cc(C(C)(C)C)c(O)c(C(C)(C)C)c1 (stereo not drawn)	CBF increasing activity (Canis familiaris): 23%; LDL oxidation (Oryctolagus cuniculus [3]): 16.4%; LDL oxidation (Oryctolagus cuniculus [4]): 3.9%
280	–	CN(CCCCCN1C(=O)CSC1c1cc(C(C)(C)C)c(O)c(C(C)(C)C)c1)CCOc1ccc2c(c1)OCO2 (stereo not drawn)	LDL oxidation (Oryctolagus cuniculus [4]): 5.9%
63	320	CCN(CCCN1C(=O)CSC1c1cc(C(C)(C)C)c(O)c(C(C)(C)C)c1)CCOc1ccc2c(c1)OCO2 (stereo not drawn)	CBF increasing activity (Canis familiaris): 52%; LDL oxidation (Oryctolagus cuniculus [3]): 16.8%; LDL oxidation (Oryctolagus cuniculus [4]): 6.4%
36	1000	COc1c(C(C)(C)C)cc(C2SCC(=O)N2CCCN(C)CCOc2ccc3c(c2)OCO3)cc1C(C)(C)C (stereo not drawn)	LDL oxidation (Oryctolagus cuniculus [3]): 91.6%; LDL oxidation (Oryctolagus cuniculus [4]): 39.7%
160	–	CN(CCCN1C(=S)CSC1c1cc(C(C)(C)C)c(O)c(C(C)(C)C)c1)CCOc1ccc2c(c1)OCO2 (stereo not drawn)	LDL oxidation (Oryctolagus cuniculus [3]): 22.8%; LDL oxidation (Oryctolagus cuniculus [4]): 11.3%
200	320	CN(CCCCOc1ccc2c(c1)OCO2)CCCN1C(=O)CSC1c1cc(C(C)(C)C)c(O)c(C(C)(C)C)c1 (stereo not drawn)	–
100	> 10000	COc1ccc([C@@H]2Sc3ccccc3N(CCN(C)C)C(=O)[C@@H]2OC(C)=O)cc1 [DILTIAZEM]	CBF increasing activity (Canis familiaris): 86%; LDL oxidation (Oryctolagus cuniculus [3]): 109%; LDL oxidation (Oryctolagus cuniculus [4]): 111%
280	–	Cc1cc(C2SCC(=O)N2CCCN(C)CCOc2ccc3c(c2)OCO3)cc(C(C)(C)C)c1O (stereo not drawn)	–
